Here are results for 21 molecules from ChEMBL document CHEMBL1154014, “Discovery of a novel class of 2-mercaptohexanoic acid derivatives as highly active PPARalpha agonists” (Bioorg Med Chem Lett, 2009).

Broadly, the EC50 is the midpoint of the concentration-response curve.

The source made the active and inactive calls. The rule behind the calls is not given here.

The target of experiment [1] is T1, Peroxisome proliferator-activated receptor alpha (Homo sapiens) (UniProt Q07869).
T1 sequence (whole entry): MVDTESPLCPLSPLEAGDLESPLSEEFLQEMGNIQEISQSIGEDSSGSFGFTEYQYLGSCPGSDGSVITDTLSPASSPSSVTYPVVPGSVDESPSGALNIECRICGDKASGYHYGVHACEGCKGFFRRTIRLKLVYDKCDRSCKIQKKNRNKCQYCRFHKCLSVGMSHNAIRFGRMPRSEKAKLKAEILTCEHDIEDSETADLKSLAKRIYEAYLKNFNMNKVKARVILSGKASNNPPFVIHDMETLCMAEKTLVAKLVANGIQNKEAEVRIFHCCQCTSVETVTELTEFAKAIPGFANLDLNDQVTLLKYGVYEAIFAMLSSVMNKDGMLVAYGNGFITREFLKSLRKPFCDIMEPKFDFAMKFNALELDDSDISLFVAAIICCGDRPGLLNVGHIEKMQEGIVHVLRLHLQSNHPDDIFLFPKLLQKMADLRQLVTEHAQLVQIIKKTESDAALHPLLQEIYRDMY
Kind of experiment: Agonist activity at human PPARalpha expressed in african green monkey COS7 cells at 1 uM by Gal4 transactivation assay relative to GW-7647. The experiment is classed as functional, cell-based. The settings on record: COS-7.

Experiment [2] addresses T2, Peroxisome proliferator-activated receptor delta (Homo sapiens) (UniProt Q03181).
T2 sequence (whole entry): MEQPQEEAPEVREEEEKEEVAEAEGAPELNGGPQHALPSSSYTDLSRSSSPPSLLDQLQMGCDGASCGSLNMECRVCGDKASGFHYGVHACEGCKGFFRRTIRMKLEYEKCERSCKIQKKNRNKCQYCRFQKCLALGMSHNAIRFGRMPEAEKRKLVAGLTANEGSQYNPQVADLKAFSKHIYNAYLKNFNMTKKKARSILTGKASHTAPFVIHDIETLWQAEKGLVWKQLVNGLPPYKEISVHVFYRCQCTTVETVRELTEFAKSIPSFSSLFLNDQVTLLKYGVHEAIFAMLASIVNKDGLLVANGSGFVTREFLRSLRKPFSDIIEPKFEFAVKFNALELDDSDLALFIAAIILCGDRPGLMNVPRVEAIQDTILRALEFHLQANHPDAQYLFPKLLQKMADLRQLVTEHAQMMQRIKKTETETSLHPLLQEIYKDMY
Briefly: Agonist activity at human PPARbeta expressed in african green monkey COS7 cells at 10 uM by Gal4 transactivation assay. Type of experiment: functional, cell-based. Particulars: COS-7.

Experiment [3] addresses T3, Peroxisome proliferator-activated receptor alpha (Homo sapiens, UniProt Q07869).
T3 sequence (Q07869 whole entry): T1 sequence (whole entry)
Briefly: Agonist activity at human PPARalpha expressed in african green monkey COS7 cells by Gal4 transactivation assay. The experiment is classed as functional, cell-based, COS-7. Summed up: (§1)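 COS7 cells were grown in DMEM with FCS, sodium pyruvate and penicillin/streptomycin at 37 °C, 5% CO2, and seeded at 30,000 cells/well the day before transfection. They were lipofected with pFR-Luc, pRL-SV40 and the Gal4-hPPAR-LBD plasmid of each subtype. After 5 h, cells received serum-free DMEM with 0.1% DMSO plus compound, incubated overnight, then Dual-Glo luciferase read-out. Triplicate wells, ≥3 independent experiments; EC50 from mean values.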

Experiment [4] deals with T4, Peroxisome proliferator-activated receptor gamma (Homo sapiens, UniProt P37231).
T4 sequence (P37231 whole entry): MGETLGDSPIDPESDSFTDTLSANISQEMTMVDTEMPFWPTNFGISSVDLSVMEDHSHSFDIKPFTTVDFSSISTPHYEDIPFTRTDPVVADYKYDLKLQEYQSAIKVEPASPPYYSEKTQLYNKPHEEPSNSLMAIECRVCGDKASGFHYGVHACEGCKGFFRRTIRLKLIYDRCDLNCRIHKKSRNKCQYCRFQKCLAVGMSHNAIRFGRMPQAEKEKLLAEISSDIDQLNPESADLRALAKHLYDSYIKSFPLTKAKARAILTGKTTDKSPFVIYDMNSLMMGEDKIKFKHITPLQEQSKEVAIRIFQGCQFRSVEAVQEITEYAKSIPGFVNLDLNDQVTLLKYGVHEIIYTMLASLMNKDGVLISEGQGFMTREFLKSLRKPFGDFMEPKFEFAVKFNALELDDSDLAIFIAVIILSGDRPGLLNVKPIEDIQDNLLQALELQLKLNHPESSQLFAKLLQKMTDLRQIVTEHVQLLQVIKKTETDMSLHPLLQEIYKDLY
Kind of experiment: Agonist activity at human PPARgamma expressed in african green monkey COS7 cells by Gal4 transactivation assay. The experiment is classed as functional, cell-based, COS-7. Summed up:
as §1

Experiment [5] deals with T5, Peroxisome proliferator-activated receptor gamma (Homo sapiens) (UniProt P37231).
T5 sequence (whole entry): T4 sequence (P37231 whole entry)
Briefly: Agonist activity at human PPARgamma expressed in african green monkey COS7 cells at 1 uM by Gal4 transactivation assay relative to pioglitazone. The experiment is classed as functional, cell-based. The settings on record: COS-7.

The subject of a further experiment is COS-7. Kind of experiment: Selectivity ratio of EC50 for human PPARgamma to EC50 for human PPARalpha expressed in african green monkey COS7 cells. Type of experiment: cell-based.
The target in experiment [6] is T6, Peroxisome proliferator-activated receptor delta (Homo sapiens, UniProt Q03181).
T6 sequence (Q03181 whole entry): T2 sequence (whole entry)
Kind of experiment: Agonist activity at human PPARbeta expressed in african green monkey COS7 cells by Gal4 transactivation assay. Type of experiment: functional, cell-based, COS-7. Summed up: as §1

Experiment [7] addresses T2, Peroxisome proliferator-activated receptor delta (Homo sapiens). Kind of experiment: Agonist activity at human PPARbeta expressed in african green monkey COS7 cells at 1 uM by Gal4 transactivation assay relative to L165041. Type of experiment: functional, cell-based. Particulars: COS-7.
Experiment [8] has the same target. Kind of experiment: Agonist activity at human PPARbeta expressed in african green monkey COS7 cells at 10 uM by Gal4 transactivation assay relative to L165041. The settings on record: COS-7. Type of experiment: functional, cell-based.
Experiment [9] addresses T5, Peroxisome proliferator-activated receptor gamma (Homo sapiens). Briefly: Agonist activity at human PPARgamma expressed in african green monkey COS7 cells at 10 uM by Gal4 transactivation assay. The experiment is classed as functional, cell-based. The settings on record: COS-7.
For experiment [10], the target named is T1, Peroxisome proliferator-activated receptor alpha (Homo sapiens). Kind of experiment: Agonist activity at human PPARalpha expressed in african green monkey COS7 cells at 10 uM by Gal4 transactivation assay. Type of experiment: functional, cell-based. The settings on record: COS-7.

As to `CCCCC(Sc1ccc(OCCCOc2cccc(OC)c2)cc1)C(=O)O` (centres undefined), the Activity in experiment [1] and in [5] was 85% throughout. Moreover, the result in [2] was inactive. For the same molecule, the EC50 in experiment [3] was found to be 49 nM; in experiment [4], 1200 nM.

Consider `CCCCC(Sc1ccc(OCCCOc2cccc3c2CCCC3)cc1)C(=O)O` (centres undefined), for which the figures for the Activity in experiment [1] and in experiment [5] were 101% and 107%, respectively. Moreover, the outcome in experiment [2] was inactive. The EC50 was 190 nM in experiment [3] and 8100 nM in [4].

For `CCCCC(Sc1ccc(OCCCOc2ccccc2OC)cc1)C(=O)O` (centres undefined), the Activity in experiment [1] turned out to be 92%; in [5], 85%. Moreover, the outcome in [2] was inactive. In addition, the EC50 turned out to be 550 nM in experiment [3] and 1600 nM in experiment [4].

For `CCCCC(Sc1ccc(OCCCOc2ccc(Cl)c(C(F)(F)F)c2)cc1)C(=O)O` (centres undefined), the Activity in [1] is 65%; in [5], 96%. In addition, the result in [2] was inactive. Besides, the figures for the half-maximal effective concentration (EC50) in [3] and in [4] were 390 nM and 7800 nM, respectively.

Take `CCCCC(Sc1ccc(OCCCOc2cccc(C)c2)cc1)C(=O)O` (centres undefined): the figures for the Activity in [1] and in [5] were 80% and 96%, respectively. In experiment [2], the result was inactive. Moreover, the EC50 in experiment [3] is 90 nM; in experiment [4], 3000 nM.

`CCCCC(Cc1ccc(OCCCOc2cccc(C)c2C)cc1)C(=O)O` (centres undefined): the Activity was 73% in experiment [1] and 120% in experiment [5]. In addition, the result in experiment [2] was inactive. The concentration for a half-maximal effect (EC50) in [3] worked out at 1500 nM; in experiment [4], 4200 nM.

For the molecule `CCCCC(Sc1ccc(OCCCOc2ccc3ncccc3c2)cc1)C(=O)O` (centres undefined), the Activity in experiment [1] was found to be 95%; in experiment [5], 49%. For the same molecule, in [2], the outcome was inactive. Moreover, the EC50 in experiment [3] was 220 nM; in [4], 1300 nM. In addition, the Ratio EC50 in the experiment on COS-7 turned out to be 6.

For the molecule `Cc1cccc(OCCCOc2ccc(SCC(=O)O)cc2)c1C`, the results for the Activity in [1], in experiment [7] and in experiment [5] were 81%, 52% and 77%, respectively. The EC50 in experiment [6] was determined as 1400 nM; in [3], 600 nM; in experiment [4], 3800 nM.

Regarding `CCCCC(Sc1ccc(OCCCOc2cccc(C(C)C)c2)cc1)C(=O)O` (centres undefined), the Activity in experiment [1] stood at 98%; in experiment [5] it was 91%. In experiment [2], the result was inactive. In addition, the half-maximal effective concentration (EC50) in experiment [3] was 150 nM; in [4], 5300 nM.

Take `Cc1cccc(OCCCOc2ccc(CCC(=O)O)cc2)c1C`: the Activity was determined as 63% in [1], 72% in experiment [7] and 54% in experiment [5]. Also, the results for the concentration giving a half-maximal response (EC50) in experiment [6], in experiment [3] and in experiment [4] were 11200 nM, 13800 nM and 15700 nM, respectively.

For the molecule `CCCCC(Sc1ccc(OCCCOc2ccc(C)cc2)cc1)C(=O)O` (centres undefined), the results for the Activity in experiment [1], in [8] and in [5] were 91%, 31% and 87%, respectively. Besides, the 50% effective concentration (EC50) in [3] is 85 nM; in experiment [4], 930 nM.

Consider `CCCC/C(=C\c1ccc(OCCCOc2cccc(C)c2C)cc1)C(=O)O`, for which the result in [2], in experiment [9] and in experiment [10] was inactive.

Take `CCCCC(Sc1ccc(OCCCOc2ccccc2C(C)C)cc1)C(=O)O` (centres undefined): the Activity was found to be 89% in experiment [1] and 92% in [5]. Besides, the result in experiment [2] was inactive. The EC50 in experiment [3] worked out at 2000 nM; in experiment [4], 4100 nM.

As to `CCCCC(Sc1ccc(OCCCOc2cccc(C)c2C)cc1)C(=O)O` (centres undefined), the results for the Activity in experiment [1] and in [5] were 113% and 82%, respectively. Moreover, the outcome in experiment [2] was inactive. In addition, the results for the concentration giving a half-maximal response (EC50) in experiment [3] and in experiment [4] were 56 nM and 3000 nM, respectively. Further, the Ratio EC50 with COS-7 turned out to be 54.

With `CCCCC(Sc1ccc(OCCCOc2ccccc2C)cc1)C(=O)O` (centres undefined), the Activity was found to be 64% in [1] and 114% in [5]. The result in [2] was inactive. Besides, the results for the EC50 in [3] and in experiment [4] were 250 nM and 2300 nM, respectively.

As for `CCCC[C@H](Sc1ccc(OCCCOc2cccc(C)c2C)cc1)C(=O)O`, the values for the Activity in experiment [1] and in experiment [5] were 94% and 77%, respectively. Besides, in experiment [2], the result was inactive. Further, the values for the EC50 in experiment [3] and in experiment [4] were 1700 nM and 9900 nM, respectively.

For the molecule `CCCCC(Sc1ccc(OCCCOc2ccccc2)cc1)C(=O)O` (centres undefined), the Activity in experiment [1] stood at 76%; in experiment [5], 83%. In addition, in experiment [2], the result was inactive. In addition, the results for the EC50 in [3] and in experiment [4] were 290 nM and 2600 nM, respectively. In addition, the Ratio EC50 in the experiment on COS-7 amounted to 9.

For `CCCCC(Sc1ccc(OCCCOc2cccc(C(F)(F)F)c2)cc1)C(=O)O` (centres undefined), the Activity is 75% in [1] and 68% in experiment [5]. Further, the outcome in experiment [2] was inactive. For the same molecule, the EC50 in [3] is 25 nM; in [4], 4600 nM.

As to `CCCCC(Sc1ccc(OCCCOc2ccc(C)c(C)c2)cc1)C(=O)O` (centres undefined), the results for the Activity in [1] and in experiment [5] were 72% and 61%, respectively. Also, the outcome in [2] was inactive. Besides, the EC50 in experiment [3] stood at 21 nM; in experiment [4], 3500 nM.

For `CCCC[C@@H](Sc1ccc(OCCCOc2cccc(C)c2C)cc1)C(=O)O`, the Activity in experiment [1] came to 115%; in experiment [5] it was 125%. Further, the result in [2] was inactive. For the same molecule, the 50% effective concentration (EC50) in [3] was found to be 11 nM; in experiment [4] it was 3900 nM.

As to `CCCCC(Sc1ccc(OCCCOc2ccc(-c3ccccc3)cc2)cc1)C(=O)O` (centres undefined), the Activity in experiment [1] worked out at 125%; in experiment [5] it was 108%. The outcome in [2] was inactive. Besides, the figures for the EC50 in experiment [3] and in [4] were 110 nM and 540 nM, respectively. For the same molecule, the Ratio EC50 with COS-7 worked out at 5.
